Lipid droplet: hepatic lipid droplet formation modulation; inhibition, % at 6.5 µM; AML12 mouse hepatocytes, oleate lipid droplets, BODIPY imaging; AID 1656; hit rate 0.4% among 240,000;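 active = lipid droplet intensity inhibited by at least 50%, with more than 500 cells counted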
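Material – AML12 mouse liver cells · Also added – oleate loading, 100 µM · Compound dosing – 6.5 µM single-point dosing · Times – overnight treatment with compound plus oleate · Measured by – fluorescence imaging, 20x objective, two fields per well · Read-out – percent inhibition of filter-corrected integrated lipid droplet intensity per well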
PfM18AAP inh-1: PfM18AAP enzyme inhibition; AID 1822; hit rate 1.2% among 290,000; inhibition, % at 7.35 µM; recombinant PfM18AAP, H-Glu-NHMec fluorogenic cleavage;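 active = inhibition above the campaign mean inhibition over all tested compounds plus 3 SD, cut at about 28% in these data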;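 also: 0% = plate median of test compound wells and 100% = 2 mM ZnCl2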
RBBP9 inhibitor: inhibitors of human serine hydrolase RBBP9; O75884; recombinant RBBP9, FP-Rh probe fluorescence polarization; inhibition, % at 7.94 µM; hit rate 0.2% among 220,000;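 active = inhibition above the campaign mean of all tested compounds plus 3 SD, cut at about 14% in these data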;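 also: plate controls were DMSO wells with RBBP9 for no effect and wells lacking RBBP9 protein for full effect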
Target sequence (O75884 whole entry, looked up): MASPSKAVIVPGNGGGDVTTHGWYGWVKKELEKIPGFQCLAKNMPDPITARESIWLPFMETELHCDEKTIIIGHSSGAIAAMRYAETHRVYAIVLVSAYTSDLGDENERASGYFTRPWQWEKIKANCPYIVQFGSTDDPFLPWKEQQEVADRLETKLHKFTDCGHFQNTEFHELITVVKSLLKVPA
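System: RBBP9 protein / Buffer or medium: Tris/NaCl buffer pH 8.0 with 0.1% Pluronic / Probe or stimulus: Serine-hydrolase probe FP-Rh, 375 nM pre-mixing / Dosing: 7.94 µM single dose, 0.794% DMSO / Times: enzyme-compound preincubation 30 min, then probe labeling 45 min, 25 °C / Technique: fluorescence polarization (mP), excitation 525 nm, emission 598 nm / Replication: singlicate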
TNF death inh: TNF-alpha cell death inhibition in Jurkat FADD-/- cells; hit rate 0.068% among 220,000; activation (protection from cell death), % at 10 µM; Jurkat FADD-/- TNF necroptosis rescue, ATP luminescence, 24 h; 0 = TNF only, 100 = no-TNF cells;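 active = activation, meaning protection from cell death, of at least 50% relative to plate controls; inactive = activation below 50%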;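 also: necroptosis triggered by 40 ng/mL TNF-alpha added together with compound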
L929 necroptosis: blocks zVAD induced death of L929 cells | L929 zVAD necroptosis rescue, ATP luminescence, 24 h; with zVAD 60 µM | viability rescue, % at 10 µM | hit rate 0.38% among 220,000;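 active = activation, scaled between plate controls, above about 75%, limit read from the data; inactive = activation under that limit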;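 also: 0% = zVAD with DMSO and 100% = DMSO alone without zVAD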
TbHK1 inh: blocks Trypanosoma brucei hexokinase 1 activity; hit rate 0.11% among 220,000; inhibition, % at 10 µM; AID 1430; recombinant TbHK1, G6PDH-coupled NADH A340;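 active = inhibition of 50% or more in the single-dose primary screen; inactive = inhibition below 50%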
G6PDH ctr: Leuconostoc glucose-6-phosphate dehydrogenase inhibition, counter-screen; hit rate 7% among 210; purified G6PDH, NADH absorbance, 1 h; AID 2516; inhibition, % at 10 µM; shares compounds with TbHK1 inh;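 active = at least 50% inhibition in the glucose-6-phosphate dehydrogenase coupled counterscreen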
TbHK1 confirm: T. brucei hexokinase 1 inhibition, rescreen; hit rate 10% among 210; inhibition, % at 10 µM; shares compounds with TbHK1 inh; recombinant TbHK1, G6PDH-coupled NADH A340 absorbance;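 active = inhibition of at least 50% in both of the two screening runs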;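 also: 0% and 100% set by the maximum and minimum signal control wells on each plate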
RBBP9 inh conf: human RBBP9 inhibition, confirmation | shares compounds with RBBP9 inhibitor | recombinant RBBP9, FP-Rh probe fluorescence polarization | inhibition, % at 7.94 µM | hit rate 36% among 410 | AID 1537;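 active = inhibition above the hit cutoff derived for the primary screen, cut at about 15% in these data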;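 also: 0% = RBBP9 with DMSO and 100% = wells lacking RBBP9 protein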
PfM18AAP inh-2: PfM18AAP inhibition, confirmation | shares compounds with PfM18AAP inh-1 | hit rate 28% among 2,400 | recombinant PfM18AAP, H-Glu-NHMec fluorogenic cleavage | AID 2170 | inhibition, % at 7.35 µM;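 active = mean inhibition over replicate wells above the hit cutoff set for the earlier primary screen, cut at about 29% in these data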;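 also: 0% = median of test compound wells and 100% = 2 mM ZnCl2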
CTSL1 confirm: counter-screen for PFM18AAP inhibitors: confirmation of human cathepsin L inhibitors | shares compounds with PfM18AAP inh-1 | purified cathepsin L1, Z-Leu-Arg-MCA fluorescence | inhibition, % at 5.96 µM | 2,400 tested, under 10 active;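 active = average inhibition across replicates above the hit cutoff set in the earlier primary screen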;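 also: 0% = median of test compound wells and 100% = Z-Phe-Ala-diazomethylketone 1 µM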
Target sequence (P07711 whole entry, looked up): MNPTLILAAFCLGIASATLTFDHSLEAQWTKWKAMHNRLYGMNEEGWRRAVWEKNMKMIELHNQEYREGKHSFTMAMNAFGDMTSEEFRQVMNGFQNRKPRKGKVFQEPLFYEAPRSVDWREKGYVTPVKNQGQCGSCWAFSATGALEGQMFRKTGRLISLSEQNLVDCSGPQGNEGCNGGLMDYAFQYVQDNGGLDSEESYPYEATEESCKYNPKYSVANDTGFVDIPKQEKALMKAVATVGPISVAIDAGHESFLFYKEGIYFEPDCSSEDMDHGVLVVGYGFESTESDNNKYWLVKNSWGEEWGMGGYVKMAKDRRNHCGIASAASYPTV
* marks the source's active call; other numbers are inactive results. Compounds with a hit are over-represented: about 2% of the library has one in this group of screens.

Results for O=Cc1cc(Br)c(OC(=O)N2CCOCC2)c(Br)c1 ?
Lipid droplet: 3; PfM18AAP inh-1: -18

How did CCNC(=O)NC(=O)C(C)OC(=O)c1ccc(SC)cc1OC (stereo unspecified) do in these assays?
Lipid droplet: 0; PfM18AAP inh-1: -6; RBBP9 inhibitor: -4; TNF death inh: 1; L929 necroptosis: 7; TbHK1 inh: -3

What do the screens show for `Cc1cc2nc3ccc(=[N+](C)C)cc-3sc2cc1N`?
Lipid droplet: -12; PfM18AAP inh-1: 36*; RBBP9 inhibitor: 8; TNF death inh: -33; L929 necroptosis: 5; TbHK1 inh: 66*; G6PDH ctr: 126*; TbHK1 confirm: 77*; PfM18AAP inh-2: -18; CTSL1 confirm: 10

Results for O=C(Cn1sc2ccccc2c1=O)NC12CC3CC(CC(C3)C1)C2 ?
Lipid droplet: -16; PfM18AAP inh-1: 34*; RBBP9 inhibitor: -11; TNF death inh: -14; L929 necroptosis: -1; TbHK1 inh: 66*; G6PDH ctr: -14; TbHK1 confirm: 85*; PfM18AAP inh-2: 21; CTSL1 confirm: 1

Results for COc1ccc(OC)c(N(CC(=O)NCCSCc2ccc(C)cc2)S(C)(=O)=O)c1 ?
Lipid droplet: 0; PfM18AAP inh-1: -5

How did Cc1cc(C)c2c(=O)n(CC(=O)Nc3ccc(Br)c(C)c3)sc2n1 do in these assays?
Lipid droplet: 5; PfM18AAP inh-1: 60*; RBBP9 inhibitor: 10; TNF death inh: -16; L929 necroptosis: -1; TbHK1 inh: 51*; G6PDH ctr: -6; TbHK1 confirm: 42; PfM18AAP inh-2: 41*; CTSL1 confirm: 0

How did Cc1ccc(-n2c(SCC(=O)Nc3ccc4c(c3)OCCO4)nnc2-c2ccco2)cc1 do in these assays?
Lipid droplet: 4; PfM18AAP inh-1: 0; RBBP9 inhibitor: 6; TNF death inh: -1; L929 necroptosis: 0; TbHK1 inh: 5

What do the screens show for `Cc1ccccc1-n1c(=O)c2ccccc2n2c(=O)[nH]nc12`?
Lipid droplet: 5; PfM18AAP inh-1: 4; RBBP9 inhibitor: -5; TNF death inh: -4; L929 necroptosis: 0; TbHK1 inh: -13

How did COc1ccc(C(=O)COC(=O)c2ccc(OC)c(OC)c2)cc1OC do in these assays?
Lipid droplet: -1; PfM18AAP inh-1: -15; RBBP9 inhibitor: 3; TNF death inh: 3; L929 necroptosis: 2; TbHK1 inh: 0

How did O=C(NC1CC2CCCC(C1)N2C(=O)NC1CCCCC1)c1ccc(F)cc1 (stereo unspecified) do in these assays?
PfM18AAP inh-1: -2; RBBP9 inhibitor: -5; TNF death inh: 0; L929 necroptosis: 0; TbHK1 inh: 65*; G6PDH ctr: -8; TbHK1 confirm: -3

Results for O=C1CSC(=S)N1/N=C/c1ccc(O)c(O)c1O ?
Lipid droplet: 8; PfM18AAP inh-1: 68*; RBBP9 inhibitor: 15*; TNF death inh: -6; L929 necroptosis: 0; TbHK1 inh: 50*; G6PDH ctr: -49; TbHK1 confirm: 35; RBBP9 inh conf: 27*

What do the screens show for `CC(=O)c1ccc(OCCCC(=O)NC2CCCc3ccccc32)cc1` (stereo unspecified)?
Lipid droplet: 4; PfM18AAP inh-1: -3; RBBP9 inhibitor: -8; TNF death inh: 1; L929 necroptosis: 2; TbHK1 inh: -6

What do the screens show for `Cc1ccc(C(=O)CCC(=O)Nc2cccc(C(F)(F)F)c2)cc1`?
PfM18AAP inh-1: 3; RBBP9 inhibitor: -6; TNF death inh: -2; L929 necroptosis: 0; TbHK1 inh: -3

Compound activity as filed in PubChem.
